Results as given in paper PMC7056570 (Molecular cancer therapeutics, 2019).

Key:
[1] = system: silvestrol-resistant 697-R leukemic cells; assay: Cell proliferation of MDR1-overexpressing leukemic cells, 3 days; assay type: cell-based; settings: for sensitivity to MDR1 inhibition: 697-R versus 697 cells
[2] = system: parental 697 leukemic cells; assay: Cell proliferation of parental leukemic cells, 3 days; assay type: cell-based; settings: 72 h, read-out: IC50 in 697 cells
ST8814 MPNST cells = assay: Flow cytometry cell cycle analysis, ST8814; assay type: cell-based, human; settings: one- or two-IC50 doses, three days
STS26T MPNST cells = assay: Flow cytometry cell cycle analysis, STS26T; assay type: cell-based, human; settings: one- or two-IC50 doses, three days
[3] = system: panel of MPNST, schwannoma, and meningioma cell lines; assay: Growth-inhibitory activity compared in the cell line panel; assay type: cell-based; settings: all cell lines tested
Outline: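 Compounds were made up as 10-mM stocks in DMSO. Cell lines were authenticated by STR genotyping and confirmed mycoplasma-free. Proliferation was read by resazurin assay.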

Toxicology study in dogs = assay type: in vivo; settings: same protocol, same lab
[4] = cited from earlier work

| SMILES | sensitivity to MDR1 inhibition [1] | IC50 [2] [nM] | G2/M fraction (ST8814 MPNST cells) | G2/M fraction (STS26T MPNST cells) | potency relative to silvestrol [3] | pulmonary toxicity in dogs (Toxicology study in dogs) | oral bioavailability [4] [%] | IC50 ([1]; MDR1, 72 h, read-out: IC50 in 697-R cells) [nM] |
| --- | --- | --- | --- | --- | --- | --- | --- | --- |
| COc1ccc([C@@]23Oc4cc(OC)cc(OC)c4[C@]2(O)[C@H](O)[C@H](C(N)=O)[C@H]3c2ccccc2)cc1 [Didesmethylrocaglamide] | not sensitive to MDR1 inhibition | 3 | marked increase in the G2/M fraction | marked increase in the G2/M fraction | ~ 2 fold | – | – | – |
| COc1ccc([C@@]23Oc4cc(OC)cc(OC)c4[C@]2(O)[C@H](O)[C@H](C(=O)N(C)C)[C@H]3c2ccccc2)cc1 [Rocaglamide] | not sensitive to MDR1 inhibition | 8 | marked increase in the G2/M fraction | marked increase in the G2/M fraction | – | did not produce adverse pulmonary findings | – | – |
| COC(=O)[C@H]1[C@@H](O)[C@@]2(O)c3c(OC)cc(O[C@@H]4O[C@@H]([C@H](O)CO)CO[C@H]4OC)cc3O[C@@]2(c2ccc(OC)cc2)[C@@H]1c1ccccc1 [Silvestrol, reference compound] | – | 3.5 | – | – | – | massive lung damage | < 2 | 26 |
